Consider 20 compounds from ChEMBL document CHEMBL1132105, “Substituted analogues of GV150526 as potent glycine binding site antagonists in animal models of cerebral ischemia” (J Med Chem, 1999).

pKi: −log10 of the molar value.

One series concerns the target Glutamate NMDA receptor. Kind of series: Inhibition of [3H]glycine binding to N-methyl-D-aspartate glutamate receptor in synaptic membranes of rat cerebral cortex. The series is classed as cell membranes. In outline: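 Crude synaptic membranes from adult rat cerebral cortex; 20 nM [3H]glycine, 50 mM Tris/citrate pH 7.10, 20 min at 4 °C. Seven concentrations in duplicate; stock 5 mM in DMSO. Ki from at least six-point inhibition curves by nonlinear fitting; geometric mean of at least three experiments.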

In another series the target is Albumin (Rattus norvegicus, UniProt P02770). Kind of series: Binding to rat serum albumin.
Series [1] concerns Mus musculus. Kind of series: Inhibition of NMDA-induced convulsions in mice by the compound when administered by peroral route. The settings on record: po. Type of series: functional. In outline: (§1)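 Male CD-1 mice (18-29 g); test compound given iv (1 min) or po (1 h) before icv NMDA (1 nmol/mouse). Animals observed 30 min for generalized seizures and scored protected if none occurred. Percentage protected per group recorded; ED50 estimated with 95% confidence limits.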

Series [2] concerns Mus musculus. Kind of series: Inhibition of NMDA-induced convulsions in mice by the compound when administered by intravenous route. The series is classed as functional. In outline: as §1
Series [3] relates to Rattus norvegicus. Kind of series: Postischemic effect of the compound in the MACo model in rats measured 24 hr after occlusion at an intravenous dose of 1 mg/kg. The series is classed as functional. The method in brief: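 Male Sprague-Dawley rats (280-350 g), permanent distal MCA electrocoagulation under chloral hydrate; single iv bolus 1 mg/kg given 6 h after occlusion, vehicle 3% DMSO in water. Infarct volume from TTC-stained 0.5 mm coronal slices 24 h after occlusion, trapezoidal rule, n = 8.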

Series [4] has as its system Rattus norvegicus. Kind of series: Preischemic effect of the compound in the MACo model in rats measured 24 hr after occlusion at an intravenous dose of 0.3 mg/kg. The series is classed as functional. In outline: (§2)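 Permanent distal MCA electrocoagulation in male Sprague-Dawley rats (280-350 g) under chloral hydrate (400 mg/kg ip), normothermic; compound iv 5 min before occlusion, in 3% DMSO in water. At 24 h, 0.5 mm coronal slices stained with 2% TTC (37 °C, 20 min); infarct volume by trapezoidal rule, n = 8; reduction vs vehicle.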

For series [5], the target named is Glutamate receptor ionotropic, kainate. Kind of series: Inhibition of binding of [3H]kainate to Ionotropic glutamate receptor kainate in synaptic membranes of rat cerebral cortex. The series is classed as cell membranes. In outline: (§3)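 Rat cortical membrane radioligand binding; compounds from 5 mM DMSO stock tested at five concentrations, 10 nM to 100 µM, with a reference compound as internal control.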

Series [6] concerns Rattus norvegicus. Kind of series: Preischemic effect of the compound in the MACo model in rats measured 24 h after occlusion at an intravenous dose of 1 mg/kg. The series is classed as functional. The method in brief:
as §2

The nature of series [7]: Effective dose was evaluated. Type of series: functional.
The target in series [8] is Glutamate receptor ionotropic, AMPA (Rattus norvegicus, UniProt P19490+P19491+P19492+P19493). Kind of series: Inhibition of binding of [3H]AMPA to Ionotropic glutamate receptor AMPA in synaptic membranes of rat cerebral cortex. Type of series: cell membranes. In outline: as §3
The test system of series [9] is Rattus norvegicus. Kind of series: Preischemic effect of the compound in the MACo model in rats measured 24 hr after occlusion at an intravenous dose of 3 mg/kg. The series is classed as functional. The method in brief: as §2
Series [10] has as its system Rattus norvegicus. Kind of series: Preischemic effect of the compound in the MACo model in rats measured 24 hr after occlusion at an intravenous dose of 0.1 mg/kg. Type of series: functional. In outline: as §2
For series [11], the species on record is Rattus norvegicus. Kind of series: Percent damage reduction. The series is classed as functional. Also on record: concentration or dose not given beside the values. In outline: as §2
A short description of series [12]: Inhibition of binding of [3H]CPP in presence of glutamate to glutamate binding site of N-methyl-D-aspartate glutamate receptor in synaptic membranes of rat cerebral cortex. Type of series: cell membranes.

Chain of Albumin (P02770 whole entry): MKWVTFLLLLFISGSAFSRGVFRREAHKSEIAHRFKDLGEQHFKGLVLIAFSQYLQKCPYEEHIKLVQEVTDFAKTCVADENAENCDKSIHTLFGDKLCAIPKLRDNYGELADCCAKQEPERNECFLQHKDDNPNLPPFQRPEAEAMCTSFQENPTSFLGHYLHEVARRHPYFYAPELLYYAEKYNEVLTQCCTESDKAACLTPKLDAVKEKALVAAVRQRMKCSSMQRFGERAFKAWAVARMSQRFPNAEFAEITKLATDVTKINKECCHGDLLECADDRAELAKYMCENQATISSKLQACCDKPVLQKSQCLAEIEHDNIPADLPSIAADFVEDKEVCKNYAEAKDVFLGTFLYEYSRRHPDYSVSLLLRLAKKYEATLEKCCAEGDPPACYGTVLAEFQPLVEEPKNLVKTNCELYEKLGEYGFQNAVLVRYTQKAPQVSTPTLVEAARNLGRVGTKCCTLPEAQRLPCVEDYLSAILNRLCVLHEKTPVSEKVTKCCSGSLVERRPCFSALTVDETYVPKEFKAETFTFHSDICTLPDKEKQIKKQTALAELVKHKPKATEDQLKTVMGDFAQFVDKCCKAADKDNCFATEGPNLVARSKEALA

With `COc1ccc(NC(=O)NCc2ccc(NC(=O)/C=C/c3c(C(=O)[O-])[nH]c4cc(Cl)cc(Cl)c34)cc2)cc1.[Na+]`, the “Log Ki” value at Glutamate NMDA receptor is given as -7.69.

Consider `O=C(/C=C/c1c(C(=O)[O-])[nH]c2cc(Cl)cc(Cl)c12)NC12CC3CC(CC(C3)C1)C2.[Na+]`, for which the “RSA tR” value on Albumin is reported as 141.2 min.

As for `C[C@@H](NC(N)=O)c1ccc(NC(=O)/C=C/c2c(C(=O)[O-])[nH]c3cc(Cl)cc(Cl)c23)cc1.[Na+]`, the “Log Ki” value on Glutamate NMDA receptor was -7.93.

`Nc1ccc(NC(=O)/C=C/c2c(C(=O)[O-])[nH]c3cc(Cl)cc(Cl)c23)cc1.[Na+]`: the “RSA tR” value at Albumin came to 23.2 min.

For the compound `NC(=O)Nc1ccc(NC(=O)/C=C/c2c(C(=O)[O-])[nH]c3cc(Cl)cc(Cl)c23)cc1.[Na+]`, at Glutamate NMDA receptor, the “Log Ki” value is given as -8.8. Also, the 50% effective dose (ED50) in the series on Mus musculus [1] came out at 9.6 mg/kg; with Mus musculus [2], 0.55 mg/kg. Besides, the “RSA tR” value on Albumin was 28.3 min.

Take `CC/N=C(\S)NCc1ccc(NC(=O)/C=C/c2c(C(=O)[O-])[nH]c3cc(Cl)cc(Cl)c23)cc1.[Na+]`: at Glutamate NMDA receptor, the “Log Ki” value is on record as -7.91. In addition, the “RSA tR” value at Albumin was 34.1 min.

For `O=C(/C=C/c1c(C(=O)[O-])[nH]c2cc(Cl)cc(Cl)c12)NC1CCCCC1.[Na+]`, the “RSA tR” value at Albumin stood at 25.7 min.

In the case of `CC(=O)Nc1ccc(NC(=O)/C=C/c2c(C(=O)[O-])[nH]c3cc(Cl)cc(Cl)c23)cc1.[Na+]`, the “RSA tR” value at Albumin was determined as 31.6 min.

`O=C(/C=C/c1c(C(=O)[O-])[nH]c2cc(Cl)cc(Cl)c12)Nc1ccc(CNC(=O)Nc2cccnc2)cc1.[Na+]`: the “Log Ki” value on Glutamate NMDA receptor is -7.83.

With `C[C@H](NC(N)=O)c1ccc(NC(=O)/C=C/c2c(C(=O)[O-])[nH]c3cc(Cl)cc(Cl)c23)cc1.[Na+]`, at Glutamate NMDA receptor, the “Log Ki” value is on record as -8.2.

`O=C(/C=C/c1c(C(=O)[O-])[nH]c2cc(Cl)cc(Cl)c12)NCc1ccccc1.[Na+]`: the “RSA tR” value on Albumin turned out to be 66.9 min.

On to `O=C(/C=C/c1c(C(=O)[O-])[nH]c2cc(Cl)cc(Cl)c12)Nc1ccc(CNC(=O)NC2CCOCC2)cc1.[Na+]`, for which the “Log Ki” value at Glutamate NMDA receptor is recorded as -8.15. On Albumin, the “RSA tR” value is reported as 29.6 min.

For `CCNC(=O)NCc1ccc(NC(=O)/C=C/c2c(C(=O)[O-])[nH]c3cc(Cl)cc(Cl)c23)cc1.[Na+]`, at Glutamate NMDA receptor, the “Log Ki” value is given as -8.62.

Take `NC(=O)NCc1ccc(NC(=O)/C=C/c2c(C(=O)[O-])[nH]c3cc(Cl)cc(Cl)c23)cc1.[Na+]`: the Infarct volume in the series with Rattus norvegicus [3] is given as 54.7 mm**3; in the series on Rattus norvegicus [4], 36.4 mm**3; with Rattus norvegicus [6], 38.9 mm**3; in the series with Rattus norvegicus [9] it was 27.8 mm**3; with Rattus norvegicus [10], 61.9 mm**3. In addition, the results for the “Log Ki” value (at Glutamate NMDA receptor; in series [5]; in series [12]) were -8.67, -4.68 and -3.48, respectively. In addition, the results for the ED50 (with Mus musculus [1]; in [7]; with Mus musculus [2]) were 2 mg/kg, 0.2 mg/kg and 0.07 mg/kg, respectively. Moreover, on Albumin, the “RSA tR” value stood at 40.7 min. In addition, in series [8], the pKi was 3.98. For the same compound, in the series filed under Rattus norvegicus [11], the damage reduction is 41% [middle of 5 runs].

Regarding `O=C(/C=C/c1c(C(=O)[O-])[nH]c2cc(Cl)cc(Cl)c12)Nc1ccc(CNC(=O)Nc2ccccc2)cc1.[Na+]`, at Glutamate NMDA receptor, the “Log Ki” value is on record as -7.7.

`NC(=O)NCCc1ccc(NC(=O)/C=C/c2c(C(=O)[O-])[nH]c3cc(Cl)cc(Cl)c23)cc1.[Na+]`: at Glutamate NMDA receptor, the “Log Ki” value is on record as -8.2. The median effective dose (ED50) in the series with Mus musculus [1] worked out at 17.3 mg/kg; with Mus musculus [2] it was 0.14 mg/kg. The “RSA tR” value on Albumin stood at 33.9 min.

Regarding `O=C(/C=C/c1c(C(=O)[O-])[nH]c2cc(Cl)cc(Cl)c12)Nc1ccc(CNC(=O)NC2CC2)cc1.[Na+]`, at Glutamate NMDA receptor, the “Log Ki” value is reported as -8.25.

Turning to `O=C(O)CNC(=O)NCc1ccc(NC(=O)/C=C/c2c(C(=O)[O-])[nH]c3cc(Cl)cc(Cl)c23)cc1.[Na+]`, the “Log Ki” value on Glutamate NMDA receptor is recorded as -8.57.

Take `O=C(/C=C/c1c(C(=O)[O-])[nH]c2cc(Cl)cc(Cl)c12)Nc1ccccc1.[Na+]` [GAVESTINEL SODIUM]: the “Log Ki” value on Glutamate NMDA receptor is recorded as -8.49. Moreover, the figures for the ED50 in the series on Mus musculus [1] and in the series on Mus musculus [2] were 6 mg/kg and 0.06 mg/kg, respectively. For the same compound, the “RSA tR” value at Albumin is 60.1 min.

With `O=c1[nH]c2cc(Cl)c(Cl)c([N+](=O)[O-])c2[nH]c1=O` [LICOSTINEL], at Albumin, the “RSA tR” value was determined as 12.1 min.

In general, ED50 refers to the midpoint of the dose-response relation. By pKi is commonly meant the negative decadic logarithm of the Ki, by convention in mol/L.
